Assay results pooled from the literature.
Each line is one published result; the experiments were not run side by side.
Target: cGMP-dependent protein kinase 2 (PRKG2, Homo sapiens, UniProt Q13237)
One construct used (Q13237 1-762): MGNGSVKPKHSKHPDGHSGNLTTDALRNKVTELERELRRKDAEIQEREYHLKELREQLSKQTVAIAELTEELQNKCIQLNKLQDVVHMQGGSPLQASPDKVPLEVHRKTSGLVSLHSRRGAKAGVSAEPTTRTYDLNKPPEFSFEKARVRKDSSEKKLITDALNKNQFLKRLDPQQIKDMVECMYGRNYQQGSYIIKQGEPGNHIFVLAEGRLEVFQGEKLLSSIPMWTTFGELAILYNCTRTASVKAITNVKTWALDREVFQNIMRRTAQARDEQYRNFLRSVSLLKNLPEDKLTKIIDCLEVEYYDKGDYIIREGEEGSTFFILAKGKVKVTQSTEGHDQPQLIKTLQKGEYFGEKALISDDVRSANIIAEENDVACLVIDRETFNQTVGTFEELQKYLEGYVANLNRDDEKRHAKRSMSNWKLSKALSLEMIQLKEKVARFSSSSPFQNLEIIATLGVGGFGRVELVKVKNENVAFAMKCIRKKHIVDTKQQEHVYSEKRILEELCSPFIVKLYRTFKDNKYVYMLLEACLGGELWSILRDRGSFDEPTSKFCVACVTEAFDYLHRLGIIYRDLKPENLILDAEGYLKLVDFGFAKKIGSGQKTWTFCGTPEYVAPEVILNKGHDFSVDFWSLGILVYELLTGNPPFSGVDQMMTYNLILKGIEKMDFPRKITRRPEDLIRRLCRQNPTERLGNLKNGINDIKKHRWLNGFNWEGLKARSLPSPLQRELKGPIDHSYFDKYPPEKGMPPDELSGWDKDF

Compound	effect on	method	tested at	remaining binding [%]
C=CC(=O)N1CCC(C(=O)NCC(=O)N2CCN(c3nc(-c4cnc(N)nc4C(F)F)nc(N4CCOCC4)n3)CC2)CC1	binding	competition with immobilised ligand	1 µM	69
O=C(c1ccc(Nc2ncc(Cl)c(-c3ccc(Cl)s3)n2)cc1)N1CCC(N2CCCC2)CC1	binding	competition with immobilised ligand	1 µM	42
c1cncc(-c2cccc(Nc3nccc(NC4CCCCC4)n3)c2)c1	binding	competition with immobilised ligand	10 µM	74
c1cnn2ncc(-c3ccnc(N4CCC45COC5)n3)c2c1	binding	–	1 µM	82
O=C(NCCCN1CCOCC1)c1ccc(Nc2ncc(Cl)c(-c3ccc(Cl)s3)n2)cc1	binding	competition with immobilised ligand	1 µM	54
CN(C)c1ncc(F)c(-c2cnn3ncccc23)n1	binding	–	1 µM	100
Nc1ncc2c(n1)-c1c([nH]c3ccc(C#CC4CC4)cc13)CCCC2	binding	competition with immobilised ligand	1 µM	80
CO[C@@H](C)c1c(Nc2ccc([C@H](N(C)C(=O)C3CCS(=O)(=O)CC3)C(F)(F)F)cc2)cnc2cc(Cl)nn12	cell-free assay	competition with immobilised ligand	1 µM	100
COc1cnc(Nc2cccc(S(N)(=O)=O)c2)nc1N1CCN(c2ccccc2)CC1	binding	competition with immobilised ligand	1 µM	92
CCN1CCN(Cc2ccc(C(=O)Nc3ccc(C)c(Oc4ccc5c(c4)CC(=O)N5)c3)cc2C(F)(F)F)CC1	binding	competition with immobilised ligand	1 µM	100
O=C1CCc2cc(Nc3cc(OC4CCOCC4)c([N+](=O)[O-])cc3Cl)ccc2N1	cell-free assay	competition with immobilised ligand	1 µM	85
CN(C)c1nccc(-c2cnc3ncccn23)n1	binding	–	1 µM	69
CNCc1ccccc1-c1csc([C@H](C)Nc2nc(C)nc3cc(OC)c(OC)cc23)c1	cell-free assay	competition with immobilised ligand	1 µM	93
O=C(Nc1c[nH]nc1C(=O)NC1CCNCC1)c1cc(F)cc(F)c1	binding	competition with immobilised ligand	1 µM	91
N[C@H]1CCN(c2nccc(-c3cnn4ncccc34)n2)C1	binding	–	1 µM	91
O=C(NCCCN1CCOCC1)c1ccc(Nc2nccc(-c3cc4ccccc4s3)n2)cc1	binding	competition with immobilised ligand	1 µM	43
CCC(=O)N[C@H]1CC[C@@H](C(=O)N(C)c2ccc(-c3nc4ccccc4o3)cc2)C1	cell-free assay	competition with immobilised ligand	1 µM	100
CNC(=O)[C@@H]1CC[C@@H](n2c(-c3ccc4cnccc4c3)nc3ccc(C(=O)NCc4cccc(C(N)=O)c4)cc32)C1	binding	competition with immobilised ligand	1 µM	100
C[C@H](c1ccc(F)cc1)N(Cc1cccc(C(=O)O)c1)C(=O)c1cnc2ccccc2c1	cell-free assay	competition with immobilised ligand	1 µM	100
COc1ccnn2ncc(-c3ccnc(N(C)C)n3)c12	binding	–	1 µM	100
O=C(O)c1cc(-c2ccc(C3CCNCC3)cc2)c2ccc(-c3ccc(C(F)(F)F)cc3)cc2c1	cell-free assay	competition with immobilised ligand	1 µM	79
CN(c1nccc(-c2cnn3ncccc23)n1)C1CC1	binding	–	1 µM	100
